# Experimental data taken from ChEMBL document CHEMBL4184234, “Synthesis of novel (-)-epicatechin derivatives as potential endothelial GPER agonists: Evaluation of biological effects” (Bioorg Med Chem Lett, 2018).
# Activity calls are given as the source filed them. The rule behind the calls is not given here.
# Assays:
# [1] = organism: Bos taurus; assay: Agonist activity at GPER in BCAEC assessed as increase in nitric oxide production at 1 uM pre-incubated with 1 uM GPER antagonist G15 for 30 mins followed by compound incubation for 10 mins by nitrate/nitrite fluorometric assay relative to untreated control; parameters: scale not given: the % may be the effect or the level left
# Outline: (§1)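 BCAEC given 1 μM ligand for 10 min, with 1 μM (−)-epicatechin as reference; GPER blockade by 30 min pre-incubation with 1 μM G15 before ligand. Nitrates/nitrites in supernatant measured as surrogate of NO synthesis. Values normalized to control (set to 1) or to Epi (100%). Mean ± SEM, n=5 per group.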
# [2] = organism: Bos taurus; assay: Agonist activity at GPER in BCAEC assessed as increase in eNOS Ser1179 phosphorylation at 1 uM incubated for 10 mins by Western blot relative to untreated (-)-epicatechin
# Outline: (§2)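 Bovine coronary artery endothelial cells stimulated 10 min with 1 μM ligand; (−)-epicatechin at 1 μM as reference. For GPER blockade, cells pre-incubated 30 min with G15 (1 μM) before ligand. Ser1179-phosphorylated eNOS immunodetected by Western blot. Control set to 1, or Epi set to 100% with derivatives expressed as percent of Epi. Mean ± SEM, n=5 per group.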
# [3] = organism: Bos taurus; assay: Agonist activity at GPER in BCAEC assessed as increase in nitric oxide production at 1 uM incubated for 10 mins by nitrate/nitrite fluorometric assay relative to untreated (-)-epicatechin; outline: as §1
# [4] = organism: Bos taurus; assay: Agonist activity at GPER in BCAEC assessed as increase in eNOS Ser1179 phosphorylation at 1 uM pre-incubated with 1 uM GPER antagonist G15 for 30 mins followed by compound incubation for 10 mins by Western blot relative to untreated control; parameters: scale not given: the % may be the effect or the level left; outline: as §2
# [5] = organism: Bos taurus; assay: Binding affinity to GPER in BCAEC protein extracts using compound loaded on to affinity chromatography Agarose columns incubated overnight at 4 degC with mild tumbling by Coomassie-blue staining based SDS-PAGE and Western blot method
# Outline: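 Propargyl derivative coupled to agarose-azide beads by click chemistry; coupling gauged by fluorescence of washings against an external calibration curve. Three control columns lacked ligand and/or copper sulfate/ascorbate. BCAEC protein extract (0.8–1.0 mg) loaded, overnight 4 °C with mild tumbling. Washed with 5 mM EDTA/0.5% SDS/250 mM NaCl in PBS pH 7.5, then PBS. Eluted in PBS with 8 M urea, concentrated, run on SDS-PAGE with Coomassie staining. Western blot used monoclonal GPER antibody.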
Compound,Activity [1] [%],Activity [2] [%],Activity [3] [%],Activity [4] [%],Activity [5]
C#CCOc1cc(OCC#C)c2c(c1)O[C@H](c1ccc(OCC#C)c(OCC#C)c1)[C@H](OCC#C)C2,60,92.6,102,54.8,–
CS(=O)(=O)O[C@@H]1Cc2c(O)cc(O)cc2O[C@@H]1c1ccc(O)c(O)c1,41.8,64.8,54.5,53,–
C#CCOc1cc(OCC#C)c2c(c1)O[C@H](c1ccc(OCC#C)c(OCC#C)c1)[C@H](O)C2,63.6,111,107,57.4,–

# The next lines start with the values.
Activity [1] [%],Activity [2] [%],Activity [3] [%],Activity [4] [%],Activity [5],Compound
60,–,–,55.6,Active,Oc1cc(O)c2c(c1)O[C@H](c1ccc(O)c(O)c1)[C@H](O)C2
70.9,137,142,59.3,–,C#CCO[C@@H]1Cc2c(O)cc(O)cc2O[C@@H]1c1ccc(O)c(O)c1
